Measurements as given in ChEMBL document CHEMBL4190396, “Discovery of Novel Small-Molecule Inhibitors of NF-κB Signaling with Antiinflammatory and Anticancer Properties” (J Med Chem, 2018).
Calls of active or inactive are those of the source. No cut-off for these calls is given here.

These molecules were tested against T1, Toll-like receptor 7 (Homo sapiens) (UniProt Q9NYK1) (assay: Inhibition of human TLR7 expressed in HEK293 cells assessed as decrease in R848-induced NF-kappaB activation-mediated SEAP production at 40 uM after 24 hrs by Quanti-blue-based assay relative to control).
T1 sequence (whole entry): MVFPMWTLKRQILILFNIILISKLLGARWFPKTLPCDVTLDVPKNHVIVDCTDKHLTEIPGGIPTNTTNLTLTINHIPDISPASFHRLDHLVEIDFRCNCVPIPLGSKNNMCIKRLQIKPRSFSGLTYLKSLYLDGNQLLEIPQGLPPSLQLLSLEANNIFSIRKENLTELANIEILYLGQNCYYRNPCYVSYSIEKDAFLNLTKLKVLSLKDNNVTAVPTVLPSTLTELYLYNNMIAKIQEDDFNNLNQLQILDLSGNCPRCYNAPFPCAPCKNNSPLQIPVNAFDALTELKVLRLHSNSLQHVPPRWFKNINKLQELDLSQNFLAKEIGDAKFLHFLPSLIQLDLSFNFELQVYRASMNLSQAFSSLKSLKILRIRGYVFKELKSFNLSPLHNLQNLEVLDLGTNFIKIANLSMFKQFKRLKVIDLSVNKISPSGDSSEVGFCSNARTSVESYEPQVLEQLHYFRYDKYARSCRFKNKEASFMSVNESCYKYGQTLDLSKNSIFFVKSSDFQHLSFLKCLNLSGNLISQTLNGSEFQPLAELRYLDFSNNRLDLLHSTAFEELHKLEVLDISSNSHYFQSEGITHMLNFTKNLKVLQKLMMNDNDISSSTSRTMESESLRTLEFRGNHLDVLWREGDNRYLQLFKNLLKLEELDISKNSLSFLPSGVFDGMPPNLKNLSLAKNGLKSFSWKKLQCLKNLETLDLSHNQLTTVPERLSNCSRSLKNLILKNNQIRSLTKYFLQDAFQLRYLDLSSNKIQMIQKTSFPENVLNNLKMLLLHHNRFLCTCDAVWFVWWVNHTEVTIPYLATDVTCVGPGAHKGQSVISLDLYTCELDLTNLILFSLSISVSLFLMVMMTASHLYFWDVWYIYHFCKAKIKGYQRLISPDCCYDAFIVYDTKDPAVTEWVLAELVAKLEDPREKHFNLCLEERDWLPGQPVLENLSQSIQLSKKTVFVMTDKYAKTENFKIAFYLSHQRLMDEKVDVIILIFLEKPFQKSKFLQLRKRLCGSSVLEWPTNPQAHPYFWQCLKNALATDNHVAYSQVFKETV
Format: cell-based
Outline: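 Screening mode: HEK hTLR7 cells, 20,000/well in duplicate, stimulated with R848 1 µg/mL, library compounds at 40 µM; triptolide 40 nM positive control, 0.4% DMSO negative control; SEAP read by QUANTI-Blue.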

| SMILES | inhibition [%] |
| --- | --- |
| O=C(NNC(=O)c1ccccn1)c1ccc(C(F)(F)F)cc1 | 85.4 |
| O=C(NNC(=O)c1csc(-c2ccncc2)n1)c1ccccn1 | 33 |
| O=C(NNC(=O)c1cnccn1)c1cccc(C(F)(F)F)c1 | 29 |
| O=C(NNC(=O)c1csc(-c2cccnc2)n1)c1ccccn1 | 86 |
| COC(=O)c1cccc(C(=O)NNC(=O)c2csc(C)n2)c1 | 9 |
| CCCC1Nc2nccnc2C(=O)N1NC(=O)c1cccc(C(F)(F)F)c1 (configuration not stated) | 21 |
| Nc1cccnc1C(=O)NNC(=O)c1cccc(C(F)(F)F)c1 | 83.1 |
| Cc1nc(C(=O)NNC(=O)c2ccccn2)cs1 | 73 |
| Cc1nc(C(=O)NNC(=O)c2cccc(OC(F)(F)F)c2)cs1 | 26 |
| CC(C)c1nc(C(=O)NNC(=O)c2ccccn2)cs1 | 94.2 |
| O=C(NNC(=O)c1ncccc1O)c1ccc(Br)cc1 | 96.2 |
| Cc1nc(C(=O)NNC(=O)c2cccc(C(F)(F)F)c2)cs1 | 31 |
| Cc1nc(C(=O)NNC(=O)c2cccc(O)c2)cs1 | 18 |
| Cc1nc(C(=O)NNC(=O)c2ccncc2)cs1 | 19.5 |
| Cc1nc(C(=O)NNC(=O)c2cc(Cl)cc(Cl)c2)cs1 | 24 |
| Nc1nccnc1C(=O)NNC(=O)c1ccc(Br)cc1 | 36.2 |
| Nc1nccnc1C(=O)NNC(=O)c1ccc(F)cc1F | 26 |
| Cc1nc(C(=O)NNC(=O)c2ccccc2Cl)cs1 | 6 |
| CCCCCCNC(=O)c1ccc(C(=O)NNC(=O)c2nccnc2N)cc1 | 17 |
| Nc1nccnc1C(=O)NNC(=O)c1ccc(Cl)cc1 | 42 |

| SMILES | inhibition [%] |
| --- | --- |
| Cc1ccc2c(Cl)c(C(=O)NNC(=O)c3ccc(Cl)cc3)sc2c1 | 16.7 |
| Nc1nccnc1C(=O)NNC(=O)c1cccc(C(F)(F)F)c1 | 68 |
| O=C(NNC(=O)c1ncccc1O)c1ccc(C(F)(F)F)cc1 | 97.4 |
| O=C(NNC(=O)c1ncccc1O)c1cccc(C(F)(F)F)c1 | 96 |
| COc1ccc(C(=O)NNC(=O)c2nccnc2N)cc1 | 20.4 |
| Nc1ncccc1C(=O)NNC(=O)c1cccc(C(F)(F)F)c1 | 22 |
| COC(=O)c1ccc(C(=O)NNC(=O)c2nccnc2N)cc1 | 18 |
| Nc1nccnc1C(=O)NNC(=O)c1ccc(O)cc1 | 17.7 |
| Nc1ncc(Br)nc1C(=O)NNC(=O)c1cccc(C(F)(F)F)c1 | 18.2 |
| Nc1nccnc1C(=O)NNC(=O)c1c(Cl)cccc1Cl | 28 |
| O=C(NNC(=O)c1ccccn1)c1ccc(Cl)cc1 | 76 |
| Cc1nc(C(=O)NNC(=O)c2ccc(Cl)cc2)cs1 | 51 |
| Cc1nc(C(=O)NNC(=O)c2cccnc2)cs1 | 21 |
| Nc1nccnc1C(=O)NNC(=O)c1cccnc1 | 12 |
| O=C(NNC(=O)c1ncccc1O)c1ccc(OC(F)(F)F)cc1 | 96.5 |
| O=C(NNC(=O)c1cc2ccccc2[nH]1)c1ccc(Cl)cc1 | 13 |
| Cc1ncc(C(=O)NNC(=O)c2ccc(Cl)cc2)s1 | 17 |
| CC(C)c1cc(C(=O)NNC(=O)c2ccc(Cl)cc2)[nH]n1 | 11 |
| Nc1nccnc1C(=O)NNC(=O)c1ccccc1C(F)(F)F | 23 |
| Cc1nc(C(=O)NNC(=O)c2cccc(Cl)c2)cs1 | 40 |

Next, values leading:

| inhibition [%] | SMILES |
| --- | --- |
| 15 | N#Cc1ccc(C(=O)NNC(=O)c2nccnc2N)cc1 |
| 21.1 | Cc1nc(C(=O)NNC(=O)c2cccc(F)c2)cs1 |
| 24 | COc1cccc(C(=O)NNC(=O)c2csc(C)n2)c1 |
| 6.4 | Cc1nc(C(=O)NNC(=O)c2cccc(C#N)c2)cs1 |
| 81 | O=C(NNC(=O)c1ncccc1O)c1ccc(Cl)cc1 |
| 98.8 | O=C(NNC(=O)c1csc(-c2ccccc2)n1)c1ccccn1 |
| 79.8 | O=C(NNC(=O)c1ccccn1)c1ccc(OC(F)(F)F)cc1 |
| 82.3 | O=C(NNC(=O)c1ccccn1)c1ccc(Br)cc1 |
| 19 | O=C(NNC(=O)c1nccnc1Cl)c1cccc(C(F)(F)F)c1 |
| 23 | Nc1nccnc1C(=O)NNC(=O)c1ccc([N+](=O)[O-])cc1Cl |
| 21 | Nc1ncc(Cl)nc1C(=O)NNC(=O)c1cccc(C(F)(F)F)c1 |
| 72 | Nc1nccnc1C(=O)NNC(=O)c1ccc(OC(F)(F)F)cc1 |
| 88 | O=C(NNC(=O)c1ccccn1)c1cccc(C(F)(F)F)c1 |
| 30.6 | Cc1nc(C(=O)NNC(=O)c2cccc(Br)c2)cs1 |
| 79 | Nc1nccnc1C(=O)NNC(=O)c1ccc(C(F)(F)F)cc1 |
| 24 | O=C(NNC(=O)c1nccs1)c1ccc(Cl)cc1 |

What follows are molecules tested against T1, Toll-like receptor 7 (Homo sapiens) (assay: Inhibition of human TLR7 expressed in HEK293 cells assessed as decrease in R848-induced NF-kappaB activation-mediated SEAP production at 5 uM after 24 hrs by Quanti-blue-based assay relative to control).
Format: cell-based

| SMILES | inhibition [%] |
| --- | --- |
| O=C(NNC(=O)c1csc(-c2cccc(Cl)c2Cl)n1)c1ccccn1 | 99.9 |
| Cc1ccc(-c2nc(C(=O)NNC(=O)c3ccccn3)cs2)cc1 | 88.2 |
| O=C(NNC(=O)c1csc(-c2ccc(Cl)cc2)n1)c1ccccn1 | 91 |
| O=C(NNC(=O)c1csc(-c2cccc(F)c2)n1)c1ccccn1 | 79 |
| O=C(NNC(=O)c1csc(-c2cccc(Cl)c2)n1)c1ccccn1 | 93.7 |
| O=C(NNC(=O)c1csc(-c2cccc(Br)c2)n1)c1ccccn1 | 97.6 |
| CCc1ccc(-c2nc(C(=O)NNC(=O)c3ccccn3)cs2)cc1 | 91.9 |
| O=C(NNC(=O)c1csc(-c2cc(Cl)cc(Cl)c2)n1)c1ccccn1 | 99.1 |

Results, then the molecule that gave them:

| inhibition [%] | SMILES |
| --- | --- |
| 96.1 | O=C(NNC(=O)c1csc(-c2ccc(C(F)(F)F)cc2)n1)c1ccccn1 |
| 93.1 | CN(C)c1ccc(-c2nc(C(=O)NNC(=O)c3ccccn3)cs2)cc1 |
| 80.3 | COc1ccc(-c2nc(C(=O)NNC(=O)c3ccccn3)cs2)cc1 |
| 96.7 | O=C(NNC(=O)c1csc(-c2cccc(C(F)(F)F)c2)n1)c1ccccn1 |
| 66 | COc1ccc(-c2nc(C(=O)NNC(=O)c3ccccn3)cs2)cc1OC |
| 65 | O=C(NNC(=O)c1csc(-c2ccc(F)cc2)n1)c1ccccn1 |

These molecules were tested against T1, Toll-like receptor 7 (Homo sapiens) (assay: Inhibition of human TLR7 expressed in HEK293 cells assessed as decrease in R848-induced NF-kappaB activation-mediated SEAP production at 30 uM after 24 hrs by Quanti-blue-based assay relative to control).
Format: cell-based

| inhibition | SMILES |
| --- | --- |
| Active | Nc1nccnc1C(=O)NNC(=O)c1cccc(C(F)(F)F)c1 |
| Active | Cc1nc(C(=O)NNC(=O)c2ccc(Cl)cc2)cs1 |
